Assay results: publication PMC3793218 (Scientific Reports, 2013)
Each block holds one molecule with its values, some of them ahead of it.

Legend:
human UGT1A1 [1] = target: T1, human UGT1A1 (Homo sapiens, UniProt P22309); experiment: Inhibition of estradiol 3-O-glucuronidation in the UGT1A1 recombinant system; assay type: biochemical; details: for Inhibitory pattern against estradiol 3-O-glucuronidation: Recombinant UGT1A1, Dixon plot; for Inhibition of UGT1A1 activity: UGT1A1 recombinant system, 50 μM fatty acid
T1 sequence (P22309 26-533): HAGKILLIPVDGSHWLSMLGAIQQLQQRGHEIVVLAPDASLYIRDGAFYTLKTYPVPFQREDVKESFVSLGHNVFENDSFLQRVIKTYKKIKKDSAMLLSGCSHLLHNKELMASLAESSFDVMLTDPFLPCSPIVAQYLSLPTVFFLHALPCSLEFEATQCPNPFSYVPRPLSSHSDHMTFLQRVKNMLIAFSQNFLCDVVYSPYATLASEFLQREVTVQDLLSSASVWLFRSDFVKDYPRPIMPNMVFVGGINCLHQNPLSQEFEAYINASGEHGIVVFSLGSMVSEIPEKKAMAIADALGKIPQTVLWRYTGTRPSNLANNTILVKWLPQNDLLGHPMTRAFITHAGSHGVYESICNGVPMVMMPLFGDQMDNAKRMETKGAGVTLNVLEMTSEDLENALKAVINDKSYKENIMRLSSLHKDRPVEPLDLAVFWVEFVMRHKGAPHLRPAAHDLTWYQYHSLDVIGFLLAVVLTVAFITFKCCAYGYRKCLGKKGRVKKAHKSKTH
Method in brief: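 Recombinant UGT1A1 Supersomes (0.25 mg/ml) were used in 50 mM Tris-HCl pH 7.4, 10 mM MgCl2, 25 μg/ml alamethicin and 2 mM UDPGA, with test fatty acid at 1–50 μM, 3-min preincubation, and 30 min at 37°C. For IC50, estradiol was 10 μM, runs were duplicate, and values came from linear regression. For Ki, estradiol was 5, 10 or 20 μM with Dixon plot. Product measured by HPLC-fluorescence against authentic standard.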

UGT1A1 = experiment: Inhibition of estradiol 3-O-glucuronidation in human small intestine microsomes; assay type: biochemical; details: human, human small intestine microsomes; for activity at 30 min, 50 μM: pH 7.4, probe estradiol (10 μM; estradiol 3-O-glucuronide formation)
Method in brief: (§1)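 Microsomes from human liver or small intestine (0.25 mg/ml) were incubated with 50 mM Tris-HCl pH 7.4, 10 mM MgCl2, 25 μg/ml alamethicin, 2 mM UDPGA, estradiol at 5, 10 or 20 μM, and test fatty acid at 1–50 μM. After 3-min preincubation at 37°C, UDPGA was added to start; 30 min at 37°C; cold methanol stop. Glucuronide measured by HPLC-fluorescence (ex 280/em 310 nm); Dixon plot gave inhibition type and Ki.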

[2] = test system: UGT1A1 activity in human small intestine microsomes; experiment: as above; assay type: biochemical; details: Human small intestine microsomes; Dixon plot
Method in brief: as §1

[3] = target: T2, UGT1A1 activity in human liver microsomes (Homo sapiens, UniProt P22309); experiment: Inhibition of estradiol 3-O-glucuronidation in human liver microsomes; assay type: biochemical; details: for Inhibitory pattern against estradiol 3-O-glucuronidation: Human liver microsomes, Dixon plot
T2 sequence (P22309 26-533): T1 sequence (P22309 26-533)
Method in brief: as §1

hUGT1 mice = assay type: in vivo; details: neonatal hUGT1 mice; oral 10 mg/kg at 12 days after birth; 48 hours after treatment; control increase 2.3 ± 3.2 mg/dL
[4] = test system: bilirubin clearance by UGT1A1; experiment: Estimated ratio of intrinsic clearance; details: Equation 4; DHA concentration in human breast milk around 60 μM
human UGT1A1 [5] = target: T1, human UGT1A1; details: read-out: Km value of bilirubin glucuronidation; cited from earlier work

SMILES: CCCCC/C=C\C/C=C\C/C=C\C/C=C\CCCC(=O)O [Arachidonic acid]
IC50 (human UGT1A1 [1]): 22.7 µM

SMILES: CC/C=C\C/C=C\C/C=C\C/C=C\C/C=C\CCCC(=O)O [EPA, eicosapentaenoic acid]
IC50 (human UGT1A1 [1]): 19.9 µM

SMILES: CCCCC/C=C\C/C=C\CCCCCCCC(=O)O [Linoleic acid]
activity at 30 min, 50 μM (UGT1A1): > 80%
IC50 (human UGT1A1 [1]): 33.1 µM
Ki (human UGT1A1 [1]): 22.1 µM
Inhibitory pattern against estradiol 3-O-glucuronidation (human UGT1A1 [1]): non-competitively
Ki [3]: 24 µM
Inhibitory pattern against estradiol 3-O-glucuronidation [3]: non-competitively

SMILES: CCCCCCCC/C=C\CCCCCCCC(=O)O [Oleic acid]
activity at 30 min, 50 μM (UGT1A1): > 80%
IC50 (human UGT1A1 [1]): 31.6 µM
Ki (human UGT1A1 [1]): 23.4 µM
Inhibitory pattern against estradiol 3-O-glucuronidation (human UGT1A1 [1]): non-competitively
Ki [3]: 29.3 µM
Inhibitory pattern against estradiol 3-O-glucuronidation [3]: non-competitively

SMILES: C=CC1=C(C)/C(=C/c2[nH]c(Cc3[nH]c(/C=C4\NC(=O)C(C)=C4C=C)c(C)c3CCC(=O)O)c(CCC(=O)O)c2C)NC1=O [bilirubin]
Km (human UGT1A1 [5]): ~2 µM

SMILES: CCCCCCCCCCCC(=O)O [lauric acid]
Inhibition of UGT1A1 activity (human UGT1A1 [1]): not inhibited at all

SMILES: CCCCCCCCCCCCCCCCCCCCCCCC(=O)O [lignoceric acid]
Inhibition of UGT1A1 activity (human UGT1A1 [1]): not inhibited at all

SMILES: CCCCCCCCCCCCCCCCCC(=O)O [stearic acid]
IC50 (human UGT1A1 [1]): > 50 µM

More lines, main results first:

Ki at 30 min (UGT1A1; pH 7.4): 5.2 µM
IC50 (human UGT1A1 [1]): 11.6 µM
Ki (human UGT1A1 [1]): 1.8 µM
Inhibitory pattern against estradiol 3-O-glucuronidation (human UGT1A1 [1]): non-competitive
Ki [3]: 4.3 µM
Inhibitory pattern against estradiol 3-O-glucuronidation [3]: non-competitive
R value (ratio of intrinsic clearance in presence and absence of inhibitor) [4]: 0.08
SMILES: CC/C=C\C/C=C\C/C=C\C/C=C\C/C=C\C/C=C\CCC(=O)O [DHA, docosahexaenoic acid]
Inhibitory pattern against estradiol 3-O-glucuronidation [2]: non-competitive
Increase of serum bilirubin levels from 12 days to 14 days after birth (hUGT1 mice): 6.6 mg/dL

IC50 (human UGT1A1 [1]): 37.1 µM
SMILES: CCCCCC/C=C\CCCCCCCC(=O)O [Palmitoleic acid]

IC50 (human UGT1A1 [1]): > 50 µM
Inhibition of UGT1A1 activity (human UGT1A1 [1]): not inhibited at all
SMILES: CCCCCCCCCCCCCCCCCCCC(=O)O [arachidic acid]

IC50 (human UGT1A1 [1]): > 50 µM
Inhibition of UGT1A1 activity (human UGT1A1 [1]): not inhibited at all
SMILES: CCCCCCCCCCCCCCCCCCCCCC(=O)O [behenic acid]

IC50 (human UGT1A1 [1]): > 50 µM
SMILES: CCCCCCCCCC(=O)O [decanoic acid]

IC50 (human UGT1A1 [1]): > 50 µM
Inhibition of UGT1A1 activity (human UGT1A1 [1]): not inhibited at all
SMILES: CCCCCCCCCCCCCC(=O)O [myristic acid]

IC50 (human UGT1A1 [1]): > 50 µM
Inhibition of UGT1A1 activity (human UGT1A1 [1]): not inhibited at all
SMILES: CCCCCCCCCCCCCCCC(=O)O [palmitic acid]
